Source: ChEMBL document CHEMBL1126114, “A novel orally active inhibitor of IL-1 generation: synthesis and structure-activity relationships of 3-(4-hydroxy-1-naphthalenyl)-2-propenoic acid derivatives” (J Med Chem, 1992)

Columns and labels:
Format in all cases: functional
Rattus norvegicus [1] = test: The compound was tested for IL-1 generation on CMC-LPS air-pouch model at 3 mg/kg by oral administration
Outline: (§1)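 Rats got 10 mL subcutaneous dorsal air, then 6 mL sterile 2% (w/v) CMC-Na in saline into the pouch 24 h later, then 5 ng LPS in 0.5 mL saline 24 h after that. Compound given orally as a suspension in 0.5% methyl cellulose 2 h before LPS. Exudate collected 4 h after LPS. Extra- plus intracellular IL-1 measured by LAF assay against a human recombinant IL-1α curve. Percent inhibition versus control; five rats per group.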

Rattus norvegicus [2] = test: % inhibition against arthritis on adjuvant-untreated paw in rats at 1 mg/kg by oral administration
Outline: (§2)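 Adjuvant arthritis in rats; drug given orally once daily from the first day of adjuvant treatment. Swelling of the adjuvant-untreated paw measured by plethysmometer on day 15 after adjuvant; % inhibition versus control. Mean ± SEM of 6–10 animals; significance versus control.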

Rattus norvegicus [3] = test: The compound was tested for Granuloma generation on CMC-LPS air-pouch model at 3 mg/kg by oral administration
Outline: (§3)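 Rat CMC-LPS air pouch (air, 2% CMC-Na, then LPS 5 ng). Oral dosing in 0.5% methyl cellulose 2 h before LPS. Granuloma wet weight determined 5 days after LPS; % inhibition versus control, with an LPS-free group included.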

Rattus norvegicus [4] = test: Inhibitory activity against Granuloma on CMC-LPS air-pouch model at 3 mg/kg by oral administration; outline: as §3
Rattus norvegicus [5] = test: Inhibitory activity against IL-1 on CMC-LPS air-pouch model at 3 mg/kg by oral administration
Outline: (§4)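 Rat CMC-LPS air pouch: air s.c., 2% CMC-Na 24 h later, LPS 5 ng 24 h after that. Compound given orally in 0.5% methyl cellulose 2 h before LPS. Exudate collected at 4 h; IL-1 (extra- plus intracellular) read by LAF assay against a recombinant human IL-1α curve.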

Rattus norvegicus [6] = test: Inhibitory activity against PGE-2 on CMC-LPS air-pouch model at 3 mg/kg by oral administration
Outline: (§5)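 Rat CMC-LPS air pouch (air, 2% CMC-Na, then LPS 5 ng). Oral dosing in 0.5% methyl cellulose 2 h before LPS. PGE2 in the exudate supernatant collected 4 h after LPS, measured by radioimmunoassay.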

Rattus norvegicus [7] = test: The compound was tested for IL-1 generation on CMC-LPS air-pouch model at 2.5 mg/kg by oral administration; outline: as §1
Rattus norvegicus [8] = test: % inhibition against arthritis on adjuvant-untreated paw in rats at 5 mg/kg by oral administration; outline: as §2
Rattus norvegicus [9] = test: Inhibitory activity against Granuloma on CMC-LPS air-pouch model at 10 mg/kg by oral administration; outline: as §3
Rattus norvegicus [10] = test: Inhibitory activity against Granuloma on CMC-LPS air-pouch model at 2.5 mg/kg by oral administration; outline: as §3
Rattus norvegicus [11] = test: Inhibitory activity against IL-1 on CMC-LPS air-pouch model at 10 mg/kg by oral administration; outline: as §4
Rattus norvegicus [12] = test: Inhibitory activity against IL-1 on CMC-LPS air-pouch model at 2.5 mg/kg by oral administration; outline: as §4
Rattus norvegicus [13] = test: Inhibitory activity against PGE-2 on CMC-LPS air-pouch model at 10 mg/kg by oral administration; outline: as §5
Rattus norvegicus [14] = test: Inhibitory activity against PGE-2 on CMC-LPS air-pouch model at 2.5 mg/kg by oral administration; outline: as §5

COc1ccc2c(c1)c(CC(=O)O)c(C)n2C(=O)c1ccc(Cl)cc1 [INDOMETHACIN]
IL-1 level (Rattus norvegicus [1]): 995 units/mL | inhibition in vivo at 1 mg/kg (Rattus norvegicus [2]): 47.8% | Wet weight (Rattus norvegicus [3]): 2.08 g | inhibition in vivo at 3 mg/kg (Rattus norvegicus [4]): < 25% | inhibition in vivo at 3 mg/kg (Rattus norvegicus [5]): < 25% | inhibition in vivo at 3 mg/kg (Rattus norvegicus [6]): 97%

C[C@]12C=CC(=O)C=C1CC[C@@H]1[C@@H]2[C@@H](O)C[C@@]2(C)[C@H]1CC[C@]2(O)C(=O)CO [PREDNISOLONE]
IL-1 level (Rattus norvegicus [7]): 596 units/mL | inhibition in vivo at 5 mg/kg (Rattus norvegicus [8]): 44.4% | inhibition in vivo at 10 mg/kg (Rattus norvegicus [9]): 88% | inhibition in vivo at 2.5 mg/kg (Rattus norvegicus [10]): 48% | inhibition in vivo at 10 mg/kg (Rattus norvegicus [11]): 64% | inhibition in vivo at 2.5 mg/kg (Rattus norvegicus [12]): 34% | inhibition in vivo at 10 mg/kg (Rattus norvegicus [13]): 86% | inhibition in vivo at 2.5 mg/kg (Rattus norvegicus [14]): 69%
